Screens: PubChem, several laboratories
GAA850 FXN act: FXN promoter activators, primary screen, cell-based, luciferase luminescence, HEK293 lucGAA850 | HEK293 lucGAA850 FXN promoter luciferase reporter, 24 h; percent of 10 µM SAHA response | activation, % at 6 µM | 0.56% of 360,000 active | AID 540364, 2011;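 active = activation above the average of all compounds screened plus 3 SD, cutoff fixed separately per campaign, cut at about 7.5% in these data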;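 also: 0% = DMSO wells and 100% = 10 µM SAHA wells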
ABCB6 inh 2: ABCB6 transporter inhibitors, primary screen, K562-ABCB6 cells, flow cytometry, MLPCN library; K562-ABCB6 porphyrin accumulation, 1 h; hits give low values; fluorescence ratio to DMSO, % at 10 µM; ATP-binding cassette sub-family B member 6 (Homo sapiens), Q9NP58; 0.19% of 360,000 active;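 active = fluorescence ratio to DMSO below 75%, the collection mean minus 3 SD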;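 also: signal is porphyrin accumulated inside mitochondria; 100% equals median channel fluorescence of DMSO control wells; lower ratio means ABCB6 inhibition with less porphyrin fluorescence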
AHR activator: AHR activators, primary screen, cell-based, luminescence, luciferase reporter, human; AHR-responsive luciferase reporter cells; activation, % at 5 µM; 2.5% of 320,000 active; Aryl hydrocarbon receptor (Homo sapiens), P35869; in the data active = activation above about 47%;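 also: 0% = vehicle wells and 100% = reference agonist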
STAT3 act: IL-6 driven STAT3 reporter potentiators, primary screen, U3A cells, luciferase, luminescence, MLSCN library; IL-6 STAT3-luciferase reporter; 100% = signal with IL-6 EC80 alone; AID 871, 2007; activation (% of control), % at 5.6 µM; 0.91% of 190,000 active;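 active = activation above the screen-wide mean of compound activation plus 3 SD, cut at about 130% in these data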;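 also: 0% = background luminescence of wells with medium and substrate only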
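Material: STAT3-luciferase reporter U3A cells. Controls: IL-6-treated wells, 100% activation. Read-out: % activation versus median of IL-6-stimulated wells. Probe or stimulus: IL-6 stimulus at 33 ng/mL final. Timing: compound 1 h, then IL-6 6 h at 37 °C. Signal: reporter luminescence signal.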
Active calls of the source: *; . = no result given. The list is not random: actives were taken first. Their share in the collection is about 3.3%.

SMILES	GAA850 FXN act	ABCB6 inh 2	AHR activator	STAT3 act
Cc1c(C(=O)NC2=NCCS2)oc2ccccc12	3	85	64*	90
COc1cccc(CNC(=S)NC2CC2)c1	0	101	3	98
COc1cc(OC)cc(C(=O)Nc2ccccc2N2CCOCC2)c1	0	97	61*	108
CC(=O)Nc1cccc(-c2ccnc3c2CC(C)(C(=O)NCc2cccs2)O3)c1 (stereo not drawn)	-3	120	.	.
COC(=O)CSc1nc(-c2ccccc2)nc2ccc(F)cc12	-1	95	35	102
Cc1ccc(S(=O)c2ccc([N+](=O)[O-])c3nonc23)cc1 (stereo not drawn)	3	112	.	.
NC(=O)CN(C/C=C/c1ccccc1)C/C=C/c1ccccc1	1	99	55*	.
COc1ccccc1-n1cc(-c2ccc([N+](=O)[O-])cc2)[nH]c1=S	1	96	63*	.
COc1cc(OC)cc(-c2nnc(SCC(=O)N3CCOCC3)o2)c1	0	94	22	100
Cc1ccc(C)c(S(=O)(=O)NNC(=O)c2sc(NS(=O)(=O)c3ccccc3)nc2C)c1	1	109	2	.
Cc1ccc(NC(=O)Nc2ccc(F)c(Cl)c2)cc1	1	96	3	89
COc1ccc(NC(=O)c2cc(-c3ccccc3Cl)on2)cc1	2	98	56*	.
CN(C)c1ccc(/C=N\NC(=O)c2cccc3cc[nH]c23)cc1	0	101	16	.
CCCc1nc2sc3ccccc3c(=O)c2c(=O)n1Cc1ccco1	6	100	.	147*
Cc1cccc(N=C2NC(=O)/C(=C3/C(=O)N(C)c4ccccc43)S2)c1C	-1	149	68*	108
COc1cc2c(cc1NC(=S)Nc1cccc3ccccc13)oc1ccccc12	3	124	72*	109
C/C(=N\NC(=O)Nc1ccccc1)c1ccc2ccccc2c1	4	102	70*	103
O=C1CSCN1c1ccc(Cl)cc1	1	101	-2	101
CCCNC(=O)COC(=O)c1n[nH]c2ccccc12	0	99	4	77
Cc1cc(C)c2c(N)c(C(=O)c3ccc(Cl)cc3Cl)sc2n1	-1	96	34	101
Cc1cc(Nc2ccc(Br)cc2F)n2nc(C)nc2n1	-1	104	56*	94
CC(=O)Nc1ccc(NC2=C(Cl)C(=O)c3ccccc3C2=O)cc1	.	.	.	112
O=C(OCn1ncc(Br)c(Br)c1=O)c1ccccc1Cl	-14	46*	12	95
Cc1c(C(=O)Nc2ccc3c(c2)OCCO3)cnn1C	-8	96	-2	.
COc1ccc2sc(-c3ccc(N(C)C)cc3)c(C#Cc3cncn3C)c2c1	1	110	71*	.
SMILES	GAA850 FXN act	ABCB6 inh 2	AHR activator	STAT3 act
O=c1[nH]c(/C=C/c2ccc(Br)cc2)nc2c1cnn2-c1ccccc1	.	.	54*	107
NNC(=O)CN1CCCc2ccccc21	-3	102	71*	107
CCCn1nc(NC(=O)c2cccs2)c2cc3ccc(C)cc3nc21	-1	96	12	.
CC(=O)n1cc([C@@H]2C=C(C(=O)NCc3ccccc3)O[C@H](OCc3ccc(CO)cc3)C2)c2ccccc21	-5	94	66*	.
Cc1cc(C(=O)NCc2csc(-c3ccccc3)n2)no1	3	101	36	.
CCn1c2ccccc2c2cc(N)ccc21	2	101	41	102
CCCCNc1c(-c2ccc(-c3cccc(Cl)c3)cc2)nc2ccccn12	2	100	56*	.
CN(C)C(=O)CSc1nc(-c2cccs2)c(-c2cccs2)[nH]1	0	94	32	.
C/C(=N\Nc1ccc(C(=O)O)cc1)c1ccc2c(c1)Nc1ccccc1S2	4	104	68*	.
Cn1ncc(C#N)c1NC(=O)c1nn2cccnc2c1Cl	0	101	0	106
COc1ccccc1NC(=O)Nc1nc(CC(=O)Nc2cc(F)ccc2F)cs1	2	96	63*	.
COc1ccc(OC)c(-c2cc(C(=O)Nc3cccc(Cl)c3)no2)c1	6	89	55*	131
COc1cc2sc3ccc(-c4ccc(CN5CCOCC5)cc4)cc3c(=O)c2cc1OC	1	91	52*	.
COc1cc(CCN2C(=O)N[C@@H](c3cccc(C(F)(F)F)c3)C(C(C)=O)=C2C)cc(OC)c1OC	.	.	6	99
CN(Cc1ccccc1)C(=O)c1cc2cc(F)ccc2[nH]1	0	100	62*	.
O=C(CCS(=O)(=O)c1ccccc1)Nc1cccc(-c2nc3ccccc3s2)c1	5	94	68*	91
CCOC(=O)c1c(C)[nH]c(C2=NNC(=Nc3cccc(Cl)c3)SC2)c1C	.	.	120*	92
Fc1ccc(/C=N/Nc2nc3ccccc3[nH]2)cc1F	3	90	49*	94
CN(C)S(=O)(=O)Oc1ccsc1C(=O)Nc1cccc(Cl)c1	0	92	22	103
Nc1ccccc1SC1CC(=O)N(c2ccc3c(c2)OCO3)C1=O (stereo not drawn)	0	98	72*	.
Cc1c(C(=O)Nc2c(C)n(C)n(-c3ccccc3)c2=O)oc2ccc(Cl)cc12	3	94	51*	.
N#Cc1cnn2c(C(F)(F)F)cc(-c3ccccc3)nc12	2	99	60*	.
N#C/C(=C\c1cn[nH]c1-c1ccc(Cl)cc1)C(=O)NC1CC1	3	97	85*	105
Cc1cccc(Nc2ncnc3nc[nH]c23)c1	4	99	13	105
CSC(=S)N/N=C/c1ccc(Br)cc1	1	101	20	83
SMILES	GAA850 FXN act	ABCB6 inh 2	AHR activator	STAT3 act
O=[N+]([O-])c1ccccc1N/N=C/c1c[nH]c2ccccc12	5	84	73*	203*
Oc1ccc(Cl)cc1C=Nc1ccc2c3c(cccc13)CC2	3	100	49*	99
Cc1ccc(Nc2nc(NCC3CCCO3)nc(N)c2[N+](=O)[O-])cc1 (stereo not drawn)	4	92	26	82
CCn1c2ccccc2c2cc(NC(=O)CCCN3C(=O)CCC3=O)ccc21	0	102	67*	103
COc1ccc(-n2nc3c(c2NC(=O)C(C)Oc2ccccc2)CS(=O)(=O)C3)cc1 (stereo not drawn)	2	97	-1	.
N#Cc1cc2c(nc1SCc1nc3ccccc3[nH]1)CCC2	.	.	26	92
O=C(CCC1CCCN(C(=O)c2ccc3c(c2)OCO3)C1)N1CCN(c2ccccn2)CC1 (stereo not drawn)	0	92	0	93
O=C(Nc1ccn(Cc2ccc(Cl)cc2)n1)c1ccccc1	5	96	7	110
CC1CCCN(CCCN2C(=O)C3C(C(=O)Nc4ccc(Cl)cc4)C4C=CC3(O4)C2C(=O)NC2CCCCC2)C1 (stereo not drawn)	-1	90	0	.
COC(=O)c1ccc(C2NCCc3cc(OC)c(OC)cc32)cc1 (stereo not drawn)	2	97	2	.
O=C(CN(Cc1ccc2c(c1)OCO2)C(=O)CSc1nc2ccccc2o1)NC1CCCCC1	2	102	3	107
COc1ccccc1C(=O)N/C(N)=N/c1nc2ccccc2o1	4	96	69*	112
COc1ccccc1N1CCN(S(=O)(=O)c2ccc3nc(-c4ccccc4)[nH]c3c2)CC1	1	101	7	104
